{"source": "ChEMBL document CHEMBL3862029", "about": "“Discovery of 8-Membered Ring Sulfonamides as Inhibitors of Oncogenic Mutant Isocitrate Dehydrogenase 1” (ACS Med Chem Lett, 2016)", "key": {"[1]": {"system": "Isocitrate dehydrogenase [NADP] cytoplasmic (Homo sapiens), O75874 [R132H]", "sequence (O75874 whole entry R132H)": "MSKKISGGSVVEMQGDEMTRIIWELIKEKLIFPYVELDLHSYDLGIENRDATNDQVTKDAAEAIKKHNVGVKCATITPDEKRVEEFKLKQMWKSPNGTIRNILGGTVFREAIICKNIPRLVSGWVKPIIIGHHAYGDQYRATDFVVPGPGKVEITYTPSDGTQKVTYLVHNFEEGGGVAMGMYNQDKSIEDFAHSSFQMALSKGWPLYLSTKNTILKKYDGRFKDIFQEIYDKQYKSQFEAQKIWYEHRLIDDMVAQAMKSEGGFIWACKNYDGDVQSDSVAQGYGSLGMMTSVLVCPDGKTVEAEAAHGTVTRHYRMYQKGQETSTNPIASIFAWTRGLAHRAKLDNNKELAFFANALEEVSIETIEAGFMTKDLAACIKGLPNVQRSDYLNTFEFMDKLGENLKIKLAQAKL", "test": "Inhibition of human C-terminal His8-tagged IDH1-R132H mutant expressed in Escherichia coli Rosetta cells assessed as inhibition of ketoreductase activity measured as NADPH consumption preincubated for 60 mins followed by addition of NADPH and alpha-KG as substrate measured after 50 mins using Mg2+ …"}, "[2]": {"test": "Octanol-phosphate buffer partition coefficient, log D of compound at pH 7.4 at 67 uM", "format": "physicochemical"}, "[3]": {"test": "Thermodynamic solubility of the compound in PBS at 100 uM and pH 7.4 measured after 18 hrs by UPLC-MS analysis", "format": "physicochemical", "conditions": "read-out: Therm_solubility"}, "[4]": {"system": "Isocitrate dehydrogenase [NADP] cytoplasmic (Homo sapiens), O75874 [R132H]", "test": "(§1) Inhibition of human C-terminal His8-tagged IDH1-R132H mutant expressed in Escherichia coli Rosetta assessed as inhibition of ketoreductase activity by measuring NADPH consumption preincubated for 10 mins followed by addition of NADPH and alpha-KG as substrate by fluorescence method", "procedure,_shortened": "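Purified IDH1-R132H incubated with α-KG and NADPH; direct kinetic read of falling NADPH fluorescence, run in dose. Enzyme concentration kept below that of the screening assays so inhibitor stays far above enzyme. IC50 values are geometric means of at least three independent experiments.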"}, "[5]": {"system": "Isocitrate dehydrogenase [NADP] cytoplasmic (Homo sapiens), O75874 [R132H]", "test": "(§2) Competitive inhibition of recombinant human C-terminal His8-tagged IDH1-R132H mutant expressed in Escherichia coli Rosetta cells assessed as inhibition of ketoreductase activity by measuring NADPH consumption preincubated for 10 mins followed by addition of NADPH and varying levels of alpha-KG as substrate in presence of constant Mg2+ concentration by fluorescence method"}, "[6]": {"test": "Cytotoxicity against human HA1EM cells assessed as decrease in intracellular ATP levels at >10 uM measured after 72 hrs by CellTiter-Glo assay", "format": "toxicity, cell-based", "procedure,_shortened": "(§3)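 IDH1-R132H-overexpressing HA1E-M cells treated for 72 h. After media harvest, viability assessed by morphology and ATP levels. Values are normalized to DMSO controls, mean ± SD of three independent experiments each run in triplicate.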"}, "[7]": {"biological_target": "Isocitrate dehydrogenase [NADP] cytoplasmic (Homo sapiens, UniProt O75874)", "sequence (O75874 whole entry)": "as the sequence (O75874 whole entry R132H) above, with H132R counted along it", "test": "Inhibition of wild type human C-terminal His8-tagged IDH1 expressed in Escherichia coli Rosetta cells assessed as reduction in isocitrate to alpha-KG conversion preincubated for 15 mins followed by substrate addition in presence of NADP+ by resazurin based diaphorase-coupled fluorescence assay", "procedure,_shortened": "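Wild-type IDH1 activity read as NADPH production from NADP+ and isocitrate, through a diaphorase-coupled fluorescence reaction analogous to the primary screen.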"}, "[8]": {"test": "Cytotoxicity against human U937 cells assessed as decrease in intracellular ATP levels up to 10 uM measured after 72 hrs by CellTiter-Glo assay", "format": "toxicity, cell-based", "conditions": "u-937, 72 h"}, "[9]": {"system": "Isocitrate dehydrogenase [NADP] cytoplasmic (Homo sapiens), O75874 [R132H]", "test": "as §1, with “20” for “10”, “substrate in presence of Mg2+” for “substrate”, “spectrophotometric” for “fluorescence”", "procedure,_shortened": "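Orthogonal confirmation assay: IDH1-R132H ketoreductase activity with NADPH detected by absorbance. Positives retested in 8-point dose.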"}, "[10]": {"biological_target": "Isocitrate dehydrogenase [NADP], mitochondrial (Homo sapiens) (UniProt P48735)", "test": "Inhibition of human C-terminal FLAG-tagged IDH2-R140Q mutant (1 to 452 residues) expressed in baculovirus infeceted sf9 cells assessed as inhibition of ketoreductase activity preincubated for 10 mins followed by addition of NADPH and alpha-KG as substrate by fluorescence method"}, "[11]": {"system": "Isocitrate dehydrogenase [NADP] cytoplasmic (Homo sapiens), O75874 [R132C]", "sequence (O75874 whole entry R132C)": "as the sequence (O75874 whole entry R132H) above, with H132C counted along it", "test": "Inhibition of human C-terminal His8-tagged IDH1-R132C mutant expressed in Escherichia coli Rosetta cells assessed as change in melting temperature at 5 uM measured over 20 mins using SYPRO orange dye by DSF analysis", "procedure,_shortened": "(§4)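 Differential scanning fluorimetry of recombinant enzyme, giving melting temperature shift with compound present. Mean of 3 independent experiments, each with 7 replicates.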"}, "[12]": {"test": "Protein binding in mouse plasma at 5 uM measured after 5 hrs by rapid equilibrium dialysis method", "format": "ADME, cell-free", "conditions": "read-out: PPB (converted)"}, "[13]": {"test": "Half life in human liver microsomes at 1 uM by LC-MS/MS analysis", "format": "ADME"}, "[14]": {"system": "Isocitrate dehydrogenase [NADP] cytoplasmic (Homo sapiens), O75874 [R132H]", "test": "as §2, with “and” for “and varying levels of”, “varying levels of” for “constant”"}, "[15]": {"system": "Isocitrate dehydrogenase [NADP] cytoplasmic (Homo sapiens), O75874 [R132H]", "test": "(§5) Inhibition of IDH1-R132H mutant (unknown origin) expressed in human HA1EM cells assessed as suppression of R-2HG secretion measured after 72 hrs by LC-MS/MS analysis", "format": "cell-based", "procedure,_shortened": "(§6)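 HA1E-M cells (HEK-293 derivative) engineered to overexpress IDH1-R132H and release R-2HG into growth media. Compound treatment for 72 h, then R-2HG in conditioned media measured by LC-MS. Values normalized to DMSO-treated controls; EC50 from three independent experiments, each run in triplicate.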"}, "[16]": {"biological_target": "T1, Isocitrate dehydrogenase [NADP] cytoplasmic (Homo sapiens, UniProt O75874, R132H)", "test": "as §5", "format": "cell-based", "procedure,_shortened": "as §6"}, "[17]": {"system": "Isocitrate dehydrogenase [NADP] cytoplasmic (Homo sapiens), O75874 [R132H]", "test": "Inhibition of human C-terminal His8-tagged IDH1-R132H mutant expressed in Escherichia coli Rosetta cells assessed as change in melting temperature at 5 uM measured over 20 mins using SYPRO orange dye by DSF analysis", "procedure,_shortened": "as §4"}, "[18]": {"biological_target": "Isocitrate dehydrogenase [NADP] cytoplasmic (Homo sapiens, UniProt O75874, R132C)", "sequence (O75874 2-414 R132C limits assumed)": "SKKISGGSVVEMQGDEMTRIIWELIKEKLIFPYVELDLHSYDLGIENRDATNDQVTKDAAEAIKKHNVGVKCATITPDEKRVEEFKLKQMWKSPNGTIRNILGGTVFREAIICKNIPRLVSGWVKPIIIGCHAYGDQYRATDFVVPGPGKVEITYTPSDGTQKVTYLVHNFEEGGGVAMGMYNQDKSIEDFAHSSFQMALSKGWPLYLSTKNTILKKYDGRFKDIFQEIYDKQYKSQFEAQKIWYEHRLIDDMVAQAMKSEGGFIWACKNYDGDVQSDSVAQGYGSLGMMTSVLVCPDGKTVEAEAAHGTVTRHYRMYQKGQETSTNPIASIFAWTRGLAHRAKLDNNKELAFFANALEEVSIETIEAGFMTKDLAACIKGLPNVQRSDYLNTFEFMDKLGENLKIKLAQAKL", "test": "Inhibition of human C-terminal His8-tagged IDH1-R132C mutant expressed in Escherichia coli Rosetta assessed as inhibition of ketoreductase activity by measuring NADPH consumption preincubated for 10 mins followed by addition of NADPH and alpha-KG as substrate by fluorescence method"}, "[19]": {"test": "Cytotoxicity against human THP1 cells assessed as decrease in intracellular ATP levels at >10 uM measured after 72 hrs by CellTiter-Glo assay", "format": "toxicity, cell-based", "conditions": "thp-1, 72 h"}, "[20]": {"test": "Cytotoxicity against human U937 cells assessed as decrease in intracellular ATP levels at >10 uM measured after 72 hrs by CellTiter-Glo assay", "format": "toxicity, cell-based", "conditions": "u-937, 72 h"}, "[21]": {"test": "Cytotoxicity against human THP1 cells assessed as decrease in intracellular ATP levels up to 10 uM measured after 72 hrs by CellTiter-Glo assay", "format": "toxicity, cell-based", "conditions": "thp-1, 72 h"}, "[22]": {"biological_target": "T1, Isocitrate dehydrogenase [NADP] cytoplasmic", "test": "Inhibition of human C-terminal His8-tagged IDH1-R132H mutant expressed in Escherichia coli Rosetta assessed as inhibition of ketoreductase activity by measuring NADPH consumption preincubated for 60 mins followed by addition of alpha-KG as substrate measured after 50 mins in presence of NADPH and Mg2+ by resazurin based diaphorase-coupled fluorescence assay", "procedure,_shortened": "(§7)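 IDH1-R132H–Mg2+ ketoreductase assay reading NADPH consumption through a diaphorase-coupled fluorescence reaction. Buffer contained 0.01% Tween 20 against aggregation. Primary screen at 15 μM in duplicate, with positives set at ≥60% inhibition in both replicates. Retests were in 8-point dose.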"}, "[23]": {"test": "Half life in mouse liver microsomes at 1 uM by LC-MS/MS analysis", "format": "ADME"}, "[24]": {"system": "Isocitrate dehydrogenase [NADP] cytoplasmic (Homo sapiens), O75874 [R132H]", "test": "Inhibition of human C-terminal His8-tagged IDH1-R132H mutant expressed in Escherichia coli Rosetta cells assessed as inhibition of ketoreductase activity measured as NADPH consumption preincubated for 60 mins followed by addition of NADPH and alpha-KG as substrate measured after 50 mins using Mg2+ as cofactor in presence of tween-20 detergent by resazurin/diaphorase-coupled fluorescence analysis", "procedure,_shortened": "as §7"}, "[25]": {"test": "Cytotoxicity against human HA1EM cells assessed as decrease in intracellular ATP levels up to 10 uM measured after 72 hrs by CellTiter-Glo assay", "format": "toxicity, cell-based", "procedure,_shortened": "as §3"}, "[26]": {"test": "Protein binding in human plasma at 5 uM measured after 5 hrs by rapid equilibrium dialysis method", "format": "ADME, cell-free", "conditions": "read-out: PPB (converted)"}}, "note": "Calls of active or inactive are those of the source. No cut-off for these calls is given here."}
{"smiles": "C[C@@H]1CN([C@@H](C)CO)S(=O)(=O)c2ccc(C#Cc3cccc(F)c3)cc2O[C@H]1CN(C)C(=O)NC1CCCCC1", "values": [{"measurement": "inhibition", "setting": "[1]", "result": "Active"}, {"measurement": "logD at 67 µM", "setting": "[2]", "result": 5.19}, {"measurement": "solubility thermodynamic at 18 h, 100 µM", "setting": "[3]", "result": 5, "unit": "µM"}, {"measurement": "inhibition", "setting": "[4]", "result": "Active"}, {"measurement": "inhibition", "setting": "[5]", "result": "Active"}, {"measurement": "Activity", "setting": "[6]", "result": "Toxic"}, {"measurement": "IC50", "setting": "[7]", "result": "> 20000", "unit": "nM"}, {"measurement": "Activity", "setting": "[8]", "result": "Non-Toxic"}, {"measurement": "inhibition", "setting": "[9]", "result": "Active"}, {"measurement": "IC50", "setting": "[10]", "result": "> 20000", "unit": "nM"}, {"measurement": "ΔTm", "setting": "[11]", "result": 1.4, "unit": "°C"}, {"measurement": "fraction unbound at 5 h, 5 µM", "setting": "[12]", "result": 0.037}, {"measurement": "half-life at 1 µM", "setting": "[13]", "result": 42, "unit": "s"}, {"measurement": "inhibition", "setting": "[14]", "result": "Active"}, {"measurement": "inhibition", "setting": "[15]", "result": "Dose-dependent effect"}, {"measurement": "EC50", "setting": "[16]", "result": 300, "unit": "nM"}, {"measurement": "ΔTm", "setting": "[17]", "result": 3.7, "unit": "°C"}, {"measurement": "IC50", "setting": "[18]", "result": 2500, "unit": "nM"}, {"measurement": "Activity", "setting": "[19]", "result": "Toxic"}, {"measurement": "Activity", "setting": "[20]", "result": "Toxic"}, {"measurement": "Activity", "setting": "[21]", "result": "Non-Toxic"}, {"measurement": "IC50", "setting": "[22]", "result": "50 to 57", "unit": "nM"}, {"measurement": "half-life at 1 µM", "setting": "[23]", "result": 42, "unit": "s"}, {"measurement": "inhibition", "setting": "[24]", "result": "Active"}, {"measurement": "Activity", "setting": "[25]", "result": "Non-Toxic"}, {"measurement": "fraction unbound at 5 h, 5 µM", "setting": "[26]", "result": 0.005}]}
